Laboratory results taken from ChEMBL document CHEMBL1146459, “Production of biologically active taxoids by a callus culture of Taxus cuspidata” (2004).

Key:
Type in all cases: functional, A2780 ADR
[1] = Reversal of multidrug resistance in human 2780AD cells assessed as [3H]vincristine accumulation at 0.1 ug/mL after 2 hrs relative to control
Summary of the method: (§1)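 Multidrug-resistant human ovarian cancer 2780AD cells were exposed to taxoids at 0.1, 1 or 10 µg/mL. Radiolabelled vincristine accumulated in the cells was measured as dpm/well, using means of triplicate determinations. Results are expressed as % of vincristine accumulated relative to the control experiment. They were also scored on a seven-level index according to the range of relative accumulation.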

[2] = Reversal of multidrug resistance in human 2780AD cells assessed as [3H]vincristine accumulation at 10 ug/mL after 2 hrs relative to verapamil
[3] = Reversal of multidrug resistance in human 2780AD cells assessed as [3H]vincristine accumulation at 1 ug/mL after 2 hrs relative to control; summary of the method: as §1
[4] = Reversal of multidrug resistance in human 2780AD cells assessed as [3H]vincristine accumulation at 0.1 ug/mL after 2 hrs relative to verapamil
[5] = Reversal of multidrug resistance in human 2780AD cells assessed as [3H]vincristine accumulation at 10 ug/mL after 2 hrs relative to control; summary of the method: as §1
[6] = Reversal of multidrug resistance in human 2780AD cells assessed as [3H]vincristine accumulation at 1 ug/mL after 2 hrs relative to verapamil

Structure (SMILES): C=C1[C@@H](OC(C)=O)CC[C@@]2(C)C[C@H](OC(C)=O)C3=C(C)C[C@H](OC(=O)C(C)C)[C@@H]([C@@H](OC(C)=O)[C@H]12)C3(C)C
- Activity [1]: 96%
- Activity [2]: 98%
- Activity [3]: 195%
- Activity [4]: 82%
- Activity [5]: 522%
- Activity [6]: 95%

Structure (SMILES): C=C1[C@@H](OC(C)=O)CC[C@@]2(C)C[C@H](OC(C)=O)C3=C(C)C[C@H](OC(=O)CC)[C@@H]([C@@H](OC(C)=O)[C@H]12)C3(C)C
- Activity [1]: 119%
- Activity [2]: 145%
- Activity [3]: 295%
- Activity [4]: 102%
- Activity [5]: 770%
- Activity [6]: 134%

Structure (SMILES): C=C1[C@@H](OC(C)=O)CC[C@@]2(C)C[C@H](OC(C)=O)C3=C(C)C[C@H](OC(C)=O)[C@@H]([C@@H](OC(C)=O)[C@H]12)C3(C)C [TAXUYUNNANINE C]
- Activity [1]: 105%
- Activity [2]: 78%
- Activity [3]: 155%
- Activity [4]: 91%
- Activity [5]: 244%
- Activity [6]: 97%

Structure (SMILES): COc1ccc(CCN(C)CCCC(C#N)(c2ccc(OC)c(OC)c2)C(C)C)cc1OC (configuration not stated) [VERAPAMIL]
- Activity [1]: 117%
- Activity [3]: 207%
- Activity [5]: 531%

Structure (SMILES): C=C1[C@@H](OC(C)=O)CC[C@@]2(C)C[C@H](OC(C)=O)C3=C(C)C[C@H](OC(=O)C(C)C(C)O)[C@@H]([C@@H](OC(C)=O)[C@H]12)C3(C)C (some centres not stated) [YUNNANXANE]
- Activity [1]: 112%
- Activity [2]: 75%
- Activity [3]: 150%
- Activity [4]: 97%
- Activity [5]: 234%
- Activity [6]: 94%
